Laboratory results published in ChEMBL document CHEMBL1139900, “Synthesis and SAR studies of a novel class of S1P1 receptor antagonists” (Bioorg Med Chem, 2007).

The compounds below were run against Sphingosine 1-phosphate receptor 3 (Homo sapiens, UniProt Q99500) (assay: Antagonist activity at human S1P3 receptor expressed in CHO cell membrane by FLIPR assay).
Format: functional, cell-based
In short: (§1)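 Stably transfected CHO cells in HAM medium with 10% dialyzed FBS, seeded at 5 × 10⁴ cells/mL and grown 2 days. Buffer: HBSS without phenol red, 20 mM Hepes, 2.5 mM probenecid, pH 7.4. Loaded 45–60 min with 4 µM Fluo3-AM plus 0.04% pluronic acid, then washed. Serially diluted compound added for 10 min before S1P injection; calcium fluorescence read on FLIPR.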

Sphingosine 1-phosphate receptor 3, sequence (Q99500 whole entry): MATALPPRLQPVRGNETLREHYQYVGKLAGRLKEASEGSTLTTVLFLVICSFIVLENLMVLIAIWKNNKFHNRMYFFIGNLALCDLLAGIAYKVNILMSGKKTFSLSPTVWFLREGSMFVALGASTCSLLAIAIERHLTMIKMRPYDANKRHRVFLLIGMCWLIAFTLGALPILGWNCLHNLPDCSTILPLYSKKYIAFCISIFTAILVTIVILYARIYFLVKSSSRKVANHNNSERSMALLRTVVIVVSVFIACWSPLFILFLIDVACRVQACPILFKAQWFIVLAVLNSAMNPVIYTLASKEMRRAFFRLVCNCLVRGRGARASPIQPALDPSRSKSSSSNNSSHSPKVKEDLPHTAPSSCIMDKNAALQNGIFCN

SMILES | IC50 [µM]
CCCCCCCCCCC#CC(O)c1ccccc1-c1ccc(Sc2ccc(OCCCC)cc2)c(S(=O)(=O)O)c1 (configuration not stated) | 13
CCCCOc1ccc(Sc2ccc(-c3ccccc3C(O)C#CCOCCCCCCCO)cc2S(=O)(=O)O)cc1 (configuration not stated) | 5

These compounds were tested against Sphingosine 1-phosphate receptor 2 (Homo sapiens, UniProt O95136) (assay: Antagonist activity at human S1P2 receptor expressed in CHO cell membrane by FLIPR assay).
Format: functional, cell-based
In short: as §1

Sphingosine 1-phosphate receptor 2, sequence (O95136 whole entry): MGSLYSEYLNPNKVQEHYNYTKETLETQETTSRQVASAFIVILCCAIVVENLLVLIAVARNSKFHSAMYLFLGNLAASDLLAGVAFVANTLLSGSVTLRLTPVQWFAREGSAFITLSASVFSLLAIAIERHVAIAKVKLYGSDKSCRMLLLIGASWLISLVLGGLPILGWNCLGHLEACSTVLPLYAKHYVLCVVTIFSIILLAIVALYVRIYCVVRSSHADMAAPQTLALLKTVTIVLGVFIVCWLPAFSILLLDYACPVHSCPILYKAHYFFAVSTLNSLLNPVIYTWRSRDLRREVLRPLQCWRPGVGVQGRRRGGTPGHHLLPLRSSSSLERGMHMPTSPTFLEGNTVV

SMILES | IC50 [µM]
CCCCCCCCCCC#CC(O)c1ccccc1-c1ccc(Sc2ccc(OCCCC)cc2)c(S(=O)(=O)O)c1 (configuration not stated) | 24
CCCCOc1ccc(Sc2ccc(-c3ccccc3C(O)C#CCOCCCCCCCO)cc2S(=O)(=O)O)cc1 (configuration not stated) | 11

The compounds below were run against Sphingosine 1-phosphate receptor 4 (Homo sapiens, UniProt O95977) (assay: Antagonist activity at human S1P4 receptor expressed in CHO cell membrane by FLIPR assay).
Format: functional, cell-based
In short: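 S1P4-expressing cells in HAM medium with 10% dialyzed FBS, seeded at 1 × 10⁵ cells/mL and grown 2 days. Buffer: HBSS without phenol red, 20 mM Hepes, 2.5 mM probenecid, pH 7.4. Fluo3-AM (4 µM, with 0.04% pluronic acid) loading for 45–60 min, then washed. Serially diluted compound given 10 min before S1P injection; calcium signal measured on FLIPR.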

Sphingosine 1-phosphate receptor 4, sequence (O95977 whole entry, looked up): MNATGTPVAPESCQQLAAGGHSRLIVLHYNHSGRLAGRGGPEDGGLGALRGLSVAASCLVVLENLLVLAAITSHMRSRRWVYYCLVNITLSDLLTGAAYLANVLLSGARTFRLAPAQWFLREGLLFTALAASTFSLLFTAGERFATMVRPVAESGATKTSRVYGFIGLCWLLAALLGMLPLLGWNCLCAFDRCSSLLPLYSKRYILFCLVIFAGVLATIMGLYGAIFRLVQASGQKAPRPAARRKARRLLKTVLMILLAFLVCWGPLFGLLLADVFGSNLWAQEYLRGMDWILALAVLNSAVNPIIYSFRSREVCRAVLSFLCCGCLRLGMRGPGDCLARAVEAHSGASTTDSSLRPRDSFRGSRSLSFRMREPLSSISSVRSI

SMILES | IC50 [µM]
CCCCCCCCCCC#CC(O)c1ccccc1-c1ccc(Sc2ccc(OCCCC)cc2)c(S(=O)(=O)O)c1 (configuration not stated) | 40
CCCCOc1ccc(Sc2ccc(-c3ccccc3C(O)C#CCOCCCCCCCO)cc2S(=O)(=O)O)cc1 (configuration not stated) | 6

The compounds below were run against T1, Sphingosine 1-phosphate receptor 1 (Homo sapiens, UniProt P21453) (assay: Antagonist activity at human S1P1 receptor expressed in CHO cell membrane by cAMP assay).
Format: functional, cell-based
In short: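 CHO cells stably expressing human S1P1, kept in selection medium with 125 nM methotrexate, seeded at 4 × 10⁵ cells/well and grown overnight. Serum was removed, cells preincubated 5 min with 1 mM IBMX, then stimulated 15 min with 30 µM forskolin ± 100 nM S1P plus test compound at various concentrations, with IBMX kept present. Cells were lysed in 1% Triton X-100; cAMP read by competitive kit assay (n = 3).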

T1 sequence (P21453 whole entry): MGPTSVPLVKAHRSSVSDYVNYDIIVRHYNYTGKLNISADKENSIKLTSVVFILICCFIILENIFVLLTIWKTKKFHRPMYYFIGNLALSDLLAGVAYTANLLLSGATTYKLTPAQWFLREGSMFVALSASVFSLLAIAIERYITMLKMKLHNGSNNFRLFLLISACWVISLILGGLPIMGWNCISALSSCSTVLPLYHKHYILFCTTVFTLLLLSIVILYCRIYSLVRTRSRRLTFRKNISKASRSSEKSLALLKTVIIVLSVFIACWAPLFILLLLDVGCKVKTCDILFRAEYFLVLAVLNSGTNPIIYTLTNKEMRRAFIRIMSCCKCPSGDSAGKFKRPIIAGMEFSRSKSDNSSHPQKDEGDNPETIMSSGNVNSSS

SMILES | IC50 [µM]
CCCCCCCCCCC#CC(O)c1cccc(-c2ccc(Oc3ccc(OCC)cc3)c(S(=O)(=O)O)c2)c1 (configuration not stated) | 4.6
CCCCCCCCCCC#CC(O)c1ccccc1-c1ccc(Sc2ccc(OCC)cc2)c(S(=O)(=O)O)c1 (configuration not stated) | 0.4
CCCCCCCCCCC#CC(O)c1ccccc1-c1ccc(Sc2ccc(OCCCC)cc2)c(S(=O)(=O)O)c1 (configuration not stated) | 0.19
CCCCCCCCCCC#CC(O)c1ccccc1-c1ccc(Oc2ccc(OCC)cc2)c(S(=O)(=O)O)c1 (configuration not stated) | 0.4
CCCCCCCCCCC#CC(O)c1ccccc1-c1ccc(Oc2cccc(OCC)c2)c(S(=O)(=O)O)c1 (configuration not stated) | > 17
CCCCCCCCCCC#CC(O)c1ccccc1-c1ccc(Sc2ccc(OCCCCCCCC)cc2)c(S(=O)(=O)O)c1 (configuration not stated) | > 2.4
CCCCOc1ccc(Sc2ccc(-c3ccccc3C(O)C#CCOCCCCCCCCCO)cc2S(=O)(=O)O)cc1 (configuration not stated) | 0.098
CCCCCCCCCCC#CC(O)c1ccc(-c2ccc(Oc3ccc(OCC)cc3)c(S(=O)(=O)O)c2)s1 (configuration not stated) | 5.5
CCCCCCCCCCC#CC(O)c1ccccc1-c1ccc(Sc2ccc(OC)cc2)c(S(=O)(=O)O)c1 (configuration not stated) | 0.7
CCCCCCCCCCC#CC(O)c1ccccc1-c1ccc(Sc2ccc(OCCC)cc2)c(S(=O)(=O)O)c1 (configuration not stated) | 0.19
CCCCCCCCCCCCCCCCCC1=NN(c2ccc(Oc3ccc(OCC)cc3)c(S(=O)(=O)O)c2)C(=O)C1 | 17
CCCCCCCCCCC#CC(O)c1ccccc1-c1ccc(Sc2ccc(OCCCCCC)cc2)c(S(=O)(=O)O)c1 (configuration not stated) | 0.52
CCCCOc1ccc(Sc2ccc(-c3ccccc3C(O)C#CCOCCCO)cc2S(=O)(=O)O)cc1 (configuration not stated) | > 20
CCCCOc1ccc(Sc2ccc(-c3ccccc3C(O)C#CCOCCCCCCCCCCCO)cc2S(=O)(=O)O)cc1 (configuration not stated) | 0.13
CCCCCCCCCCC#CC(C)(O)c1ccccc1-c1ccc(Sc2ccc(OCCCC)cc2)c(S(=O)(=O)O)c1 (configuration not stated) | 1
CCCCOc1ccc(Sc2ccc(-c3ccccc3C(O)C#CCOCCCCCO)cc2S(=O)(=O)O)cc1 (configuration not stated) | 0.34
CCCCOc1ccc(Sc2ccc(-c3ccccc3C(O)C#CCOCCCCCCCO)cc2S(=O)(=O)O)cc1 (configuration not stated) | 0.031
CCCCCCCCCCC#CC(O)c1ccccc1-c1ccc(Oc2ccccc2OCC)c(S(=O)(=O)O)c1 (configuration not stated) | 8.9
CCCCCCCCCCC#CC(O)c1sccc1-c1ccc(Oc2ccc(OCC)cc2)c(S(=O)(=O)O)c1 (configuration not stated) | 1.3

Each compound was assayed against T1, Sphingosine 1-phosphate receptor 1 (assay: Antagonist activity at human S1P1 receptor expressed in CHO cell membrane by FLIPR assay).
Format: functional, cell-based
In short: as §1

SMILES | IC50 [µM]
CCCCCCCCCCC#CC(O)c1ccccc1-c1ccc(Sc2ccc(OCCCC)cc2)c(S(=O)(=O)O)c1 (configuration not stated) | 1
CCCCOc1ccc(Sc2ccc(-c3ccccc3C(O)C#CCOCCCCCCCO)cc2S(=O)(=O)O)cc1 (configuration not stated) | 0.5
